According to ChEMBL document CHEMBL5058577, “EUbOPEN Chemogenomics Library 2 (Multiplex)” (2022):

Tested on: Fibroblast
Test: Multiplex assay against human fibroblast
Assay type: toxicity, cell-based
Method in brief: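 At seeding, live cells were stained with Hoechst33342, BioTracker Green Microtubule Cytoskeleton Dye, MitoTracker Red and Annexin V Alexa Fluor 680. After compound addition they were imaged on a CQ1 microscope at 37°C and 5% CO2, and CellPathfinder machine-learning gating sorted them into Hoechst high-intensity objects or normal cells, with normal cells further split into healthy, pyknosed or fragmented nuclei and pyknosed cells into mitotic or apoptotic. Tubulin, mitochondrial-mass and membrane-permeability phenotypes are given as per cents of cells with healthy nuclei.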

[1] = 12 h, 1 µM, compound concentration 1 uM, replicate 1
[2] = 12 h, 1 µM, compound concentration 1 uM, replicate 2
[3] = 12 h, 10 µM, compound concentration 10 uM, replicate 1
[4] = 12 h, 10 µM, compound concentration 10 uM, replicate 2
[5] = 24 h, 1 µM, compound concentration 1 uM, replicate 1
[6] = 24 h, 1 µM, compound concentration 1 uM, replicate 2
[7] = 24 h, 10 µM, compound concentration 10 uM, replicate 1
[8] = 24 h, 10 µM, compound concentration 10 uM, replicate 2
[9] = 48 h, 1 µM, compound concentration 1 uM, replicate 1
[10] = 48 h, 1 µM, compound concentration 1 uM, replicate 2
[11] = 48 h, 10 µM, compound concentration 10 uM, replicate 1
[12] = 48 h, 10 µM, compound concentration 10 uM, replicate 2

## O=C(NCCO)c1cccc(-c2cc(Nc3ccc(OC(F)(F)F)cc3)ncn2)c1
[1]
  Population Apoptotic (%): 46%
  Population Fragmented Nuclei (%): 16%
  Population Healthy Nuclei (%): 60%
  Population Hoechst High Intensity Objects (%): 3%
  Population Membrane Permeable-Phenotype (%): 1%
  Population Mitochondria Different-Phenotype (%): 6%
  Population Mitotic Cells (%): 53%
  Population Normal (%): 96%
  Population Pyknosed Nuclei (%): 24%
  Population Tubulin-Different-Phenotype (%): 33%
  Total Cell Count: 130
[2]
  Population Apoptotic (%): 38%
  Population Fragmented Nuclei (%): 29%
  Population Healthy Nuclei (%): 46%
  Population Hoechst High Intensity Objects (%): 4%
  Population Membrane Permeable-Phenotype (%): 10%
  Population Mitochondria Different-Phenotype (%): 8%
  Population Mitotic Cells (%): 61%
  Population Normal (%): 95%
  Population Pyknosed Nuclei (%): 23%
  Population Tubulin-Different-Phenotype (%): 46%
  Total Cell Count: 149
[3]
  Population Apoptotic (%): 37%
  Population Fragmented Nuclei (%): 17%
  Population Healthy Nuclei (%): 59%
  Population Hoechst High Intensity Objects (%): 5%
  Population Membrane Permeable-Phenotype (%): 0%
  Population Mitochondria Different-Phenotype (%): 13%
  Population Mitotic Cells (%): 62%
  Population Normal (%): 94%
  Population Pyknosed Nuclei (%): 22%
  Population Tubulin-Different-Phenotype (%): 54%
  Total Cell Count: 185
[4]
  Population Apoptotic (%): 40%
  Population Fragmented Nuclei (%): 22%
  Population Healthy Nuclei (%): 36%
  Population Hoechst High Intensity Objects (%): 10%
  Population Membrane Permeable-Phenotype (%): 11%
  Population Mitochondria Different-Phenotype (%): 11%
  Population Mitotic Cells (%): 59%
  Population Normal (%): 89%
  Population Pyknosed Nuclei (%): 40%
  Population Tubulin-Different-Phenotype (%): 79%
  Total Cell Count: 192
[5]
  Population Apoptotic (%): 56%
  Population Fragmented Nuclei (%): 16%
  Population Healthy Nuclei (%): 60%
  Population Hoechst High Intensity Objects (%): 1%
  Population Membrane Permeable-Phenotype (%): 2%
  Population Mitochondria Different-Phenotype (%): 4%
  Population Mitotic Cells (%): 43%
  Population Normal (%): 98%
  Population Pyknosed Nuclei (%): 22%
  Population Tubulin-Different-Phenotype (%): 33%
  Total Cell Count: 135
[6]
  Population Apoptotic (%): 52%
  Population Fragmented Nuclei (%): 24%
  Population Healthy Nuclei (%): 50%
  Population Hoechst High Intensity Objects (%): 2%
  Population Membrane Permeable-Phenotype (%): 5%
  Population Mitochondria Different-Phenotype (%): 5%
  Population Mitotic Cells (%): 47%
  Population Normal (%): 97%
  Population Pyknosed Nuclei (%): 25%
  Population Tubulin-Different-Phenotype (%): 42%
  Total Cell Count: 139
[7]
  Population Apoptotic (%): 50%
  Population Fragmented Nuclei (%): 14%
  Population Healthy Nuclei (%): 61%
  Population Hoechst High Intensity Objects (%): 11%
  Population Membrane Permeable-Phenotype (%): 1%
  Population Mitochondria Different-Phenotype (%): 21%
  Population Mitotic Cells (%): 50%
  Population Normal (%): 88%
  Population Pyknosed Nuclei (%): 24%
  Population Tubulin-Different-Phenotype (%): 53%
  Total Cell Count: 175
[8]
  Population Apoptotic (%): 41%
  Population Fragmented Nuclei (%): 30%
  Population Healthy Nuclei (%): 36%
  Population Hoechst High Intensity Objects (%): 7%
  Population Membrane Permeable-Phenotype (%): 10%
  Population Mitochondria Different-Phenotype (%): 25%
  Population Mitotic Cells (%): 58%
  Population Normal (%): 92%
  Population Pyknosed Nuclei (%): 32%
  Population Tubulin-Different-Phenotype (%): 84%
  Total Cell Count: 187
[9]
  Population Apoptotic (%): 82%
  Population Fragmented Nuclei (%): 21%
  Population Healthy Nuclei (%): 65%
  Population Hoechst High Intensity Objects (%): 1%
  Population Membrane Permeable-Phenotype (%): 3%
  Population Mitochondria Different-Phenotype (%): 1%
  Population Mitotic Cells (%): 17%
  Population Normal (%): 98%
  Population Pyknosed Nuclei (%): 13%
  Population Tubulin-Different-Phenotype (%): 28%
  Total Cell Count: 130
[10]
  Population Apoptotic (%): 45%
  Population Fragmented Nuclei (%): 31%
  Population Healthy Nuclei (%): 53%
  Population Membrane Permeable-Phenotype (%): 6%
  Population Mitochondria Different-Phenotype (%): 4%
  Population Mitotic Cells (%): 54%
  Population Pyknosed Nuclei (%): 14%
  Population Tubulin-Different-Phenotype (%): 38%
  Total Cell Count: 156
[11]
  Population Apoptotic (%): 70%
  Population Fragmented Nuclei (%): 35%
  Population Healthy Nuclei (%): 51%
  Population Hoechst High Intensity Objects (%): 13%
  Population Membrane Permeable-Phenotype (%): 0%
  Population Mitochondria Different-Phenotype (%): 26%
  Population Mitotic Cells (%): 30%
  Population Normal (%): 86%
  Population Pyknosed Nuclei (%): 13%
  Population Tubulin-Different-Phenotype (%): 64%
  Total Cell Count: 170
[12]
  Population Apoptotic (%): 76%
  Population Fragmented Nuclei (%): 40%
  Population Healthy Nuclei (%): 47%
  Population Hoechst High Intensity Objects (%): 6%
  Population Membrane Permeable-Phenotype (%): 13%
  Population Mitochondria Different-Phenotype (%): 19%
  Population Mitotic Cells (%): 23%
  Population Normal (%): 93%
  Population Pyknosed Nuclei (%): 11%
  Population Tubulin-Different-Phenotype (%): 86%
  Total Cell Count: 198

## O=C1COc2nccc(-c3ccccc3F)c2CN1Cc1cc(C(F)(F)F)cc(C(F)(F)F)c1
[1]
  Population Apoptotic (%): 38%
  Population Fragmented Nuclei (%): 12%
  Population Healthy Nuclei (%): 74%
  Population Hoechst High Intensity Objects (%): 2%
  Population Membrane Permeable-Phenotype (%): 1%
  Population Mitochondria Different-Phenotype (%): 7%
  Population Mitotic Cells (%): 61%
  Population Normal (%): 97%
  Population Pyknosed Nuclei (%): 13%
  Population Tubulin-Different-Phenotype (%): 27%
  Total Cell Count: 195
[2]
  Population Apoptotic (%): 29%
  Population Fragmented Nuclei (%): 17%
  Population Healthy Nuclei (%): 62%
  Population Hoechst High Intensity Objects (%): 0%
  Population Mitochondria Different-Phenotype (%): 5%
  Population Mitotic Cells (%): 70%
  Population Normal (%): 99%
  Population Pyknosed Nuclei (%): 20%
  Population Tubulin-Different-Phenotype (%): 32%
  Total Cell Count: 135
[3]
  Population Apoptotic (%): 54%
  Population Fragmented Nuclei (%): 15%
  Population Healthy Nuclei (%): 69%
  Population Hoechst High Intensity Objects (%): 5%
  Population Membrane Permeable-Phenotype (%): 0%
  Population Mitochondria Different-Phenotype (%): 10%
  Population Mitotic Cells (%): 45%
  Population Normal (%): 94%
  Population Pyknosed Nuclei (%): 14%
  Population Tubulin-Different-Phenotype (%): 66%
  Total Cell Count: 161
[4]
  Population Apoptotic (%): 37%
  Population Fragmented Nuclei (%): 24%
  Population Healthy Nuclei (%): 51%
  Population Hoechst High Intensity Objects (%): 8%
  Population Membrane Permeable-Phenotype (%): 4%
  Population Mitochondria Different-Phenotype (%): 12%
  Population Mitotic Cells (%): 62%
  Population Normal (%): 91%
  Population Pyknosed Nuclei (%): 23%
  Population Tubulin-Different-Phenotype (%): 50%
  Total Cell Count: 132
[5]
  Population Apoptotic (%): 53%
  Population Fragmented Nuclei (%): 11%
  Population Healthy Nuclei (%): 74%
  Population Hoechst High Intensity Objects (%): 3%
  Population Membrane Permeable-Phenotype (%): 0%
  Population Mitochondria Different-Phenotype (%): 6%
  Population Mitotic Cells (%): 46%
  Population Normal (%): 96%
  Population Pyknosed Nuclei (%): 14%
  Population Tubulin-Different-Phenotype (%): 23%
  Total Cell Count: 203
[6]
  Population Apoptotic (%): 34%
  Population Fragmented Nuclei (%): 20%
  Population Healthy Nuclei (%): 58%
  Population Hoechst High Intensity Objects (%): 2%
  Population Membrane Permeable-Phenotype (%): 2%
  Population Mitochondria Different-Phenotype (%): 3%
  Population Mitotic Cells (%): 65%
  Population Normal (%): 97%
  Population Pyknosed Nuclei (%): 20%
  Population Tubulin-Different-Phenotype (%): 39%
  Total Cell Count: 142
[7]
  Population Apoptotic (%): 66%
  Population Fragmented Nuclei (%): 18%
  Population Healthy Nuclei (%): 71%
  Population Hoechst High Intensity Objects (%): 3%
  Population Membrane Permeable-Phenotype (%): 0%
  Population Mitochondria Different-Phenotype (%): 11%
  Population Mitotic Cells (%): 33%
  Population Normal (%): 96%
  Population Pyknosed Nuclei (%): 9%
  Population Tubulin-Different-Phenotype (%): 57%
  Total Cell Count: 162
[8]
  Population Apoptotic (%): 55%
  Population Fragmented Nuclei (%): 26%
  Population Healthy Nuclei (%): 56%
  Population Hoechst High Intensity Objects (%): 6%
  Population Membrane Permeable-Phenotype (%): 7%
  Population Mitochondria Different-Phenotype (%): 5%
  Population Mitotic Cells (%): 45%
  Population Normal (%): 93%
  Population Pyknosed Nuclei (%): 16%
  Population Tubulin-Different-Phenotype (%): 61%
  Total Cell Count: 129
[9]
  Population Apoptotic (%): 75%
  Population Fragmented Nuclei (%): 16%
  Population Healthy Nuclei (%): 75%
  Population Hoechst High Intensity Objects (%): 5%
  Population Membrane Permeable-Phenotype (%): 0%
  Population Mitochondria Different-Phenotype (%): 4%
  Population Mitotic Cells (%): 25%
  Population Normal (%): 94%
  Population Pyknosed Nuclei (%): 8%
  Population Tubulin-Different-Phenotype (%): 28%
  Total Cell Count: 210
[10]
  Population Apoptotic (%): 31%
  Population Fragmented Nuclei (%): 29%
  Population Healthy Nuclei (%): 55%
  Population Hoechst High Intensity Objects (%): 6%
  Population Membrane Permeable-Phenotype (%): 1%
  Population Mitochondria Different-Phenotype (%): 1%
  Population Mitotic Cells (%): 68%
  Population Normal (%): 93%
  Population Pyknosed Nuclei (%): 14%
  Population Tubulin-Different-Phenotype (%): 25%
  Total Cell Count: 143
[11]
  Population Apoptotic (%): 72%
  Population Fragmented Nuclei (%): 20%
  Population Healthy Nuclei (%): 72%
  Population Hoechst High Intensity Objects (%): 2%
  Population Membrane Permeable-Phenotype (%): 0%
  Population Mitochondria Different-Phenotype (%): 14%
  Population Mitotic Cells (%): 27%
  Population Normal (%): 97%
  Population Pyknosed Nuclei (%): 6%
  Population Tubulin-Different-Phenotype (%): 62%
  Total Cell Count: 172
[12]
  Population Apoptotic (%): 60%
  Population Fragmented Nuclei (%): 39%
  Population Healthy Nuclei (%): 49%
  Population Hoechst High Intensity Objects (%): 5%
  Population Membrane Permeable-Phenotype (%): 1%
  Population Mitochondria Different-Phenotype (%): 8%
  Population Mitotic Cells (%): 40%
  Population Normal (%): 94%
  Population Pyknosed Nuclei (%): 11%
  Population Tubulin-Different-Phenotype (%): 47%
  Total Cell Count: 144
